Drawing on ChEMBL document CHEMBL3352197, “Design, synthesis, in silico and in vitro studies of novel 4-methylthiazole-5-carboxylic acid derivatives as potent anti-cancer agents” (Bioorg Med Chem Lett, 2014), this text covers OD, viability and logP for 13 compounds.

The term logP denotes a log measure of how a compound divides between an organic and an aqueous phase. A high value points to higher lipophilicity.

Data set [1] deals with MDA-MB-231. The data set is described as follows: Cytotoxicity against human MDA-MB-231 cells assessed as optical density after 24 hrs by MTT assay (Rvb =2.43 +/- 0.05 nm). It is filed as functional. The method in brief: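 Exponentially growing MDA-MB-231 cells were resuspended in medium with 10% FBS, washed with PBS, and treated in fresh medium for 24 h. MTT (5 mg/mL stock in PBS) was then added for 4 h at 37 °C. Formazan was dissolved in DMSO and optical density read at 570 nm.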
For orientation: Tetrazolium dyes change colour on reduction, which living cells bring about.

Data set [2] deals with MDA-MB-231. The data set can be described thus: Cytotoxicity against human MDA-MB-231 cells assessed as cell viability at 10 ug/ml after 24 to 48 hrs by trypan blue exclusion assay (reference value: 87.54 +/- 2.11%). The data set is classed as functional. The settings on record: read-out: Activity. The method in brief: (§1)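 MDA-MB-231 cells (DMEM, 10% FBS, 2 mM glutamine, 37 °C, 5% CO2) seeded at 2 x 10^5/well and grown 24 h. Compound in fresh medium with 0.1% DMSO (solvent control) for 24–48 h at 37 °C. Floating plus trypsinized adherent cells mixed 1:1 with 0.4% trypan blue and counted by haemocytometer. % viable = (total − dead)/total × 100. Mean SE, n = 3.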

For data set [3], the system named is MDA-MB-231. The data set is described as follows: Cytotoxicity against human MDA-MB-231 cells assessed as cell viability at 100 ug/ml after 24 to 48 hrs by trypan blue exclusion assay (reference value: 86.21 +/- 1.80%). It is filed as functional. The settings on record: read-out: Activity. The method in brief:
as §1

Data set [4] can be described thus: Lipophilicity, log P of the compound. The following applies: octanol/water. It is filed as physicochemical.

Consider `Cc1nc(-c2ccc(OCC(C)C)c(C#N)c2)sc1C(=O)NCc1ccccc1`, for which, in data set [1], the OD was 1.89. For the same compound, the viability at 10 µg/mL in data set [2] is 73.6%. Besides, the viability at 100 µg/mL in data set [3] was determined as 63.5%. This compound displayed a log partition coefficient (logP) in data set [4] of 2.2.

Consider `Cc1nc(-c2ccc(OCC(C)C)c(C#N)c2)sc1C(=O)NCc1ccccc1F`, for which, in data set [1], the OD was determined as 1.27. Further, in data set [2], the viability at 10 µg/mL was found to be 58.3%. Also, the viability at 100 µg/mL in data set [3] amounted to 43.2%. Also, the logP in data set [4] came to 2.9.

On to `Cc1nc(-c2ccc(OCC(C)C)c(C#N)c2)sc1C(=O)NCc1cccc(F)c1`, for which, in data set [1], the OD turned out to be 1.44. In addition, the viability at 10 µg/mL in data set [2] stood at 64.3%. In addition, the viability at 100 µg/mL in data set [3] amounted to 54.3%. The same compound had a logP in data set [4] of 2.86.

Take `Cc1nc(-c2ccc(OCC(C)C)c(C#N)c2)sc1C(=O)NCc1ccc(F)cc1`: the OD in data set [1] worked out at 0.33. Also, the viability at 10 µg/mL in data set [2] is 21.8%. In data set [3], the viability at 100 µg/mL was found to be 13.1%. Moreover, the lipophilicity (logP) in data set [4] stood at 2.86.

For `Cc1nc(-c2ccc(OCC(C)C)c(C#N)c2)sc1C(=O)Nc1ccccc1`, in data set [1], the OD amounted to 1.31. The viability at 10 µg/mL in data set [2] was 62.7%. For the same compound, the viability at 100 µg/mL in data set [3] turned out to be 50.7%. The compound further had a logP in data set [4] of 4.57.

As to `Cc1nc(-c2ccc(OCC(C)C)c(C#N)c2)sc1C(=O)N1CCC(c2noc3cc(F)ccc23)CC1`, the OD in data set [1] is 1.65. Moreover, the viability at 10 µg/mL in data set [2] is 64.6%. In data set [3], the viability at 100 µg/mL was 56.3%. The compound further yielded a logP in data set [4] of 2.7.

`COC(=O)c1sc(-c2ccc(OCC(C)C)c(C#N)c2)nc1C`: the OD in data set [1] was 2.27. For the same compound, in data set [2], the viability at 10 µg/mL is 76.7%. Besides, in data set [3], the viability at 100 µg/mL turned out to be 67.6%. Further, the lipophilicity (logP) in data set [4] worked out at 1.63.

Consider `Cc1nc(-c2ccc(OCC(C)C)c(C#N)c2)sc1C(=O)n1ccc(N)nc1=O`, for which, in data set [1], the OD is 0.79. Further, in data set [2], the viability at 10 µg/mL came to 40.9%. Besides, in data set [3], the viability at 100 µg/mL stood at 29.2%. Also, in data set [4], the logP came to 1.59.

`Cc1nc(-c2ccc(OCC(C)C)c(C#N)c2)sc1C(=O)n1cc(F)c(N)nc1=O`: the OD in data set [1] was determined as 2.11. Also, the viability at 10 µg/mL in data set [2] was determined as 74.6%. Moreover, the viability at 100 µg/mL in data set [3] is 66.4%. For the same compound, the logP in data set [4] worked out at 0.94.

Take `Cc1nc(-c2ccc(OCC(C)C)cc2)sc1C(=O)O`: in data set [1], the OD was determined as 1.73. In data set [2], the viability at 10 µg/mL came out at 71.2%. Further, in data set [3], the viability at 100 µg/mL was determined as 59.3%. In addition, the logP in data set [4] turned out to be 3.08.

For the compound `Cc1nc(-c2ccc(OCC(C)C)c(C#N)c2)sc1C(=O)OCC(C)C`, in data set [1], the OD was found to be 1.16. Besides, the viability at 10 µg/mL in data set [2] turned out to be 44.2%. Besides, the viability at 100 µg/mL in data set [3] stood at 36.2%. The same compound yielded a lipophilicity (logP) in data set [4] of 0.

For the compound `Cc1ccc(-c2cc(C(F)(F)F)nn2-c2ccc(S(N)(=O)=O)cc2)cc1` [CELECOXIB], the OD in data set [1] turned out to be 0.27. In addition, the viability at 10 µg/mL in data set [2] came to 17.3%. Moreover, in data set [3], the viability at 100 µg/mL turned out to be 11.4%.

As to `Cc1nc(-c2ccc(OCC(C)C)c(C#N)c2)sc1C(=O)O` [FEBUXOSTAT], the OD in data set [1] is 0.56. For the same compound, the viability at 10 µg/mL in data set [2] worked out at 38.3%. In addition, the viability at 100 µg/mL in data set [3] stood at 27.7%. In data set [4], the logP was 1.35.
